A selection: hits, their analogues and other compounds. The true share with any hit is near 1.3%.
NTR1 agonist = agonists of human neurotensin receptor NTR1. P30989. NTR1-U2OS beta-arrestin-GFP spot imaging, agonist mode. activation, % at 20 µM. hit rate 0.17% among 330,000;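 active means activation at or above 40% of the spot to cytoplasm intensity ratio, with at least 20 cells analyzed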
Target sequence (P30989 whole entry, looked up): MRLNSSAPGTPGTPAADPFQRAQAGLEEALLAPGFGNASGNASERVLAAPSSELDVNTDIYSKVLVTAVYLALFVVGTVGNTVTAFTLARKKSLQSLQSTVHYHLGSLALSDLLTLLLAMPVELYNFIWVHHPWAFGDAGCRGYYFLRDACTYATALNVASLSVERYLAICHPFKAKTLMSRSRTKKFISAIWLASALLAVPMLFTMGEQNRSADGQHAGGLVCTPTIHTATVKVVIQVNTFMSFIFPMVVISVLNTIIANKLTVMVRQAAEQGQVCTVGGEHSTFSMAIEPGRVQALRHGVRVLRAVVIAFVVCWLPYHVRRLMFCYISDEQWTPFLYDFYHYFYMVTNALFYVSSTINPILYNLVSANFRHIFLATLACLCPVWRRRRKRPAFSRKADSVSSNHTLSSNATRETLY
Arr AP2 block = blocks beta-arrestin peptide binding to AP2 adaptin. AID 504490. FITC-arrestin peptide / GST-AP2 beads, flow cytometry; AP2 beta2 appendage carries R879A mutation. hit rate 0.31% among 340,000. inhibition, % at 10 µM;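 active means inhibition above a set limit, near 3 SD of compounds lacking own fluorescence, cut at about 54% in these data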
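System: GST-AP2 R879A glutathione beads | Also added: FITC-arrestin peptide, 50 nM | Times: 12 min plus 1 h, RT | Signal: Bead flow cytometry, FITC channel | Buffer or medium: PBS with 0.05% Tween 20 and 0.1% BSA | Read-out basis: Percent drop in bead-associated FITC signal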
PLCb3 inh = PLC-beta3 (human) inhibition, primary screen | hit rate 0.18% among 370,000 | Purified PLC-beta3, fluorogenic substrate, fluorescence | Q01970 | inhibition, % at 12.2 µM; in the data active means inhibition above about 11%
PLC-gamma1 inh = blocks human PLC-gamma1 enzyme activity; P19174; purified PLC-gamma1, fluorogenic substrate, fluorescence; inhibition, % at 12.2 µM; hit rate 0.84% among 370,000; AID 720700; in the data active means inhibition above about 9.5%
Arr-AP2 CP1 = blocks beta-arrestin peptide binding to human AP2 | shares compounds with Arr AP2 block | GST-AP2 beads, FITC arrestin peptide binding, flow cytometry; GST-fused beta2-adaptin appendage, R879A mutant | inhibition, % at 10 µM | hit rate 2% among 1,300 | AID 504908;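 active means inhibition above a set limit, roughly 3 SD of non-fluorescent compound noise, cut at about 38% in these data; inactive means inhibition at or below that limit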;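 further: loss of bead fluorescence from 50 nM FITC arrestin peptide bound to appendage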
GST GSH counter = disrupts GST binding to glutathione beads, arrestin-AP2 artifact; shares compounds with Arr AP2 block; GST-fluorescein binding to GSH beads, fluorescence, counter-screen; inhibition, % at 10 µM; hit rate 2% among 1,300;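 active means inhibition above 50%, about 3 SD of the inhibition seen with non-fluorescent compounds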;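 further: fluorescein maleimide labelled GST captured on 4 micron glutathione beads; higher means more loss of bead fluorescence from quenching or blocked binding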
Numbers stand for hits; 0 = inactive; - = not tested or not shown.

SMILES	NTR1 agonist	Arr AP2 block	PLCb3 inh	PLC-gamma1 inh	Arr-AP2 CP1	GST GSH counter
CCc1ccc(NC(=O)Nc2cnccn2)cc1	0	0	0	0	0	0
C=CCN1C(=O)c2ccc(C(=O)N3CCN(S(=O)(=O)c4cccc(F)c4)CC3)cc2C1=O	0	66	0	0	0	0
COCCNC(=S)N(C)[C@H]1C[C@H]2c3[nH]c4c(-c5cccc(C)c5)cccc4c3CCN2C[C@H]1[C@H](C)O	-	-	0	0	-	-
CCOc1ccc(-c2[nH]ncc2-c2ccc(OC)c(OC)c2)c(O)c1	0	0	0	0	-	-
CO/N=C/C(c1ccc(Cl)nc1)S(=O)(=O)c1ccccc1 (stereo not drawn)	0	57	0	0	0	0
CCOC(=O)c1c(C)[nH]c(C(=O)CN2C(=O)C(=O)N(CC(C)C)C2=O)c1C	0	55.6	0	0	0	0
O=[N+]([O-])c1ccc(NC(=S)N2CCN(S(=O)(=O)c3ccccc3)CC2)cc1	0	71	0	0	0	0
O=CN1CCN(C(C(=O)NC2CCCC2)c2cc3c(cc2[N+](=O)[O-])OCO3)CC1 (stereo not drawn)	0	60	0	0	0	0
Cc1ccc2c(c1)C(CS(=O)(=O)NCCc1ccccc1)NC2 (stereo not drawn)	-	-	0	0	-	-
CCCn1c(NC(=S)Nc2ccccc2)nc2ccccc21	0	63	0	0	0	0
CCCCCCCCN1C(=O)[C@@H](CC(=O)N2CCN(C(=O)c3ccco3)CC2)C[C@@]2(C(=O)OC)C1=C[C@H](COCc1ccccc1)O[C@@H]2C	-	-	0	0	-	-
CC(C)N(C(=O)[C@H]1C[C@H](CC(=O)NCc2ccco2)C(=O)N2CCc3c([nH]c4cc(-c5ccco5)ccc34)[C@]12C)C(C)C	0	60	0	0	0	0
Cc1cc2c(s1)c1cnn(Cc3cc(F)c(F)cc3F)c(=O)c1n2C	-	-	0	0	-	-
O=c1c2cnn(-c3ccc(F)cc3)c2ncn1Cc1ccc(F)cc1	0	90	0	0	0	0
Cc1ccccc1OCC(=O)Nc1nc2ccccc2[nH]1	0	0	0	0	-	-
O=C(CN(Cc1cccs1)S(=O)(=O)c1ccc(S(=O)(=O)N2CCCCC2)cc1)Nc1ccccc1	0	102	0	0	0	0
COc1ccc(Oc2c(Cl)cnn(CC(=O)C(c3ccccc3)c3ccccc3)c2=O)cc1	-	-	0	0	-	-
CCn1nc(NS(=O)(=O)c2cccc3nonc23)c2cc3ccc(C)cc3nc21	0	68	-	-	0	0
COc1ccc(OCCCC(=O)Nc2ccc3c(c2)OCO3)cc1	0	62	0	0	0	0
COC(=O)[C@]12C[C@H](CC(=O)NCC34CC5CC(CC(C5)C3)C4)C(=O)N(CCc3ccc(OC)c(OC)c3)C1=C[C@H](C1CCCC1)O[C@@H]2C	-	-	0	0	-	-
C=CCN(CC=C)CC(O)Cn1c2ccccc2c2ccccc21 (stereo not drawn)	0	0	0	0	-	-
CC(C)[C@H]1/C(=C/C2CC2)N2C(=O)C[C@@H](c3ccccc3)N=C2N1Cc1ccc2c(c1)OCO2	-	-	0	0	-	-
Oc1ccc(/C=N/Nc2nc(N3CCCC3)nc(N3CCCC3)n2)cc1O	0	57.8	0	0	0	0
CCn1cnc2sc(C(=O)O)c(C)c2c1=O	0	0	0	0	-	-
CCCCc1ccc(NC(=O)Nc2cnccn2)cc1	0	0	0	0	0	0
SMILES	NTR1 agonist	Arr AP2 block	PLCb3 inh	PLC-gamma1 inh	Arr-AP2 CP1	GST GSH counter
CN(c1ccc(NC(=O)CCc2cn(Cc3ccc(Br)cc3)c3ccccc23)cc1)c1ccccn1	-	-	0	0	-	-
CN1CCN(S(=O)(=O)c2cccc(C(=O)NC3CCCC3)c2)CC1	0	60	0	0	0	0
Cc1ccc(S(=O)(=O)N2CCCC(C(=O)NC3CCCC3)C2)cc1Cl (stereo not drawn)	0	57	0	0	0	0
O=C(NC1CCC1)C1CCC(=O)N(Cc2ccccc2F)C1 (stereo not drawn)	0	0	0	0	-	-
Cc1ccc(C(=O)OCC(=O)N2CCCC2)cc1	0	63.7	0	0	0	0
COC(=O)C1CCN(C(=O)C2CC(=O)N(c3ccc(OC)cc3)C2c2ccc(OC)cc2)CC1 (stereo not drawn)	-	-	0	0	-	-
COc1cccc(NC(=O)COc2coc(CN3CCc4ccccc4C3)cc2=O)c1	0	59.3	0	0	0	0
CCCCn1cnc2c(=O)[nH]ccc21	-	-	0	0	-	-
CC(NC(=O)c1cc(S(=O)(=O)N2CCOCC2)ccc1N1CCCC1)c1ccc(Cl)c(Cl)c1 (stereo not drawn)	0	0	0	0	0	0
CC(=O)Nc1ccc(S(=O)(=O)N/N=C/c2cccnc2)cc1	0	0	0	0	-	-
CCN1C(c2ccccc2)=C(c2ccccc2)S/C1=C/C=C1\SC(=S)N(C)C1=O	-	57	0	0	0	0
Cn1c(=O)c2c(ncn2CC(=O)N2CCN(S(=O)(=O)c3ccccc3)CC2)n(C)c1=O	0	57.2	0	0	0	0
O=C(C[C@H]1C[C@H](C(=O)N2CCCCC2)[C@@]2(CCc3ccccc3)c3[nH]c4cc(-c5ccco5)ccc4c3CCN2C1=O)NCCC1=CCCCC1	0	57	-	-	0	0
Cc1nn(CCOc2ccccc2)c(=O)n1-c1cccc(F)c1	0	0	0	0	-	-
O=C(COc1coc(CN2CCc3ccccc3C2)cc1=O)Nc1ccccc1F	0	65.3	0	0	0	0
COc1cccc(-n2nc3c(=S)[nH]nc(C)c3c2C)c1	0	85.1	0	0	0	0
Cc1ccc(OCCC(=O)Nc2ccc3c(c2)OCO3)cc1	0	0	0	0	0	0
CN1CCN(S(=O)(=O)c2cc([N+](=O)[O-])ccc2N/N=C/c2ccc(Cl)cc2)CC1	0	98.1	0	0	0	0
COc1ccccc1OCCC(=O)Nc1ccc2c(c1)OCO2	0	57	0	0	0	0
O=C(/C=C/c1cccc([N+](=O)[O-])c1)N1CCOCC1	0	0	0	0	-	-
COc1ccc(CCN(C)C(=O)c2cc(-c3ccccc3)nc3ccc(C)cc23)cc1OC	0	67	0	0	0	0
COc1ccc2nc(-c3ccccc3)cc(C(=O)OCC(=O)N3CC(C)OC(C)C3)c2c1 (stereo not drawn)	0	54.1	0	0	0	0
COc1ccc(C2=NCN(c3ccc(C)cc3)C(=S)N2)cc1	0	80.5	0	0	0	0
CCCCc1ccc2nc(NC(=O)c3ccco3)sc2c1	-	-	0	0	-	-
CCOC(=O)c1c(NC(=O)c2cccs2)sc(C)c1CC	0	0	0	0	-	-
SMILES	NTR1 agonist	Arr AP2 block	PLCb3 inh	PLC-gamma1 inh	Arr-AP2 CP1	GST GSH counter
COC(=O)[C@]12C[C@H](CC(=O)NCCC(C)C)C(=O)N(Cc3ccc(Cl)cc3Cl)C1=C[C@H](C(C)(C)C)O[C@@H]2C	-	-	0	0	-	-
CN(CCOc1ccc(Cl)cc1)C(=O)c1cc(S(=O)(=O)N2CCOCC2)ccc1N1CCCC1	0	0	0	0	0	0
CN1CC(=O)N(CC(=O)NCCc2ccc(F)cc2)c2ccccc2C1=O	0	0	0	0	-	-
Cc1ccc(-n2c(SCC(=O)c3ccccc3Br)nnc2-c2ccncc2)cc1	-	-	0	0	-	-
CN1c2ccccc2N(C)C1(C)c1ccccc1	-	67.0	0	0	61.6	0
CC(C)CNc1ccc2c(c1)OC[C@@H](CC(C)C)NS2(=O)=O	-	-	0	0	-	-
CCOC(=O)N1CCN(C(=O)C[C@@H]2C(=O)N(CCc3ccc(Cl)cc3)/C3=C/CCCCC[C@@]32C(=O)OCC)CC1	-	-	0	0	-	-
COc1cc(OC)c(S(=O)(=O)Nc2ccccc2N2CCOCC2)cc1NC(C)=O	0	0	0	0	-	-
CCOC(=O)c1ccc(N=c2sc(C(=O)OC)cc(=O)n2C2CC2)cc1	0	106	0	0	0	89
COc1cccc(NC(=O)Nc2nc3ncccn3c2-c2ccc(C(F)(F)F)cc2)c1	-	-	0	0	-	-

Source: PubChem
